iPSC survival up: increases survival of single human iPS cells | 0.044% of 360,000 active | hiPSC single-cell survival, ATPlite luminescence; 100% = ROCK inhibitor wells, 0% = DMSO | survival enhancement, % at 20 µM; in the data active means survival enhancement above about 18%;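 further: cells exposed to compounds for 16 hours before the ATP read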
FAS-TE inh: blocks the thioesterase domain of human fatty acid synthase | P49327 | recombinant FAS-TE, OMFH fluorogenic substrate, fluorescence endpoint | inhibition, % at 15 µM | 0.67% of 360,000 active | AID 602261;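 active means compounds whose normalised, plate-corrected inhibition of enzyme fluorescence in the single-dose primary screen is 50% or more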;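 further: 0% = DMSO with enzyme and 100% = substrate without enzyme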
SENP1 FRET inh: blocks the human SENP1 SUMO protease catalytic domain; 0.21% of 360,000 active; Q9P0U3; inhibition, % at 10 µM; recombinant SENP1 catalytic domain, CyPet-SUMO1-YPet FRET cleavage;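 active means inhibition at least 30% at 10 µM, raw YFP signal under a set limit, fluorescence ratio 0.5 to 1.5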;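 further: 0% = enzyme with DMSO and 100% = no enzyme wells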
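System: Recombinant human SENP1 catalytic domain, His6-tagged | Incubation: Enzyme reaction for 50 min at room temperature, dark | Medium: Tris pH 8 with BME, BSA, NP40 and catalase | Also added: 25 nM SUMO1 FRET substrate | Compound: 10 µM single point, 0.5% DMSO | Measured by: FRET fluorescence in CFP and YFP emission channels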
ABCB6 inh MLPCN: human ABCB6 transporter inhibition; K562-ABCB6 porphyrin accumulation, flow cytometry, 1 h; hits give low values; fluorescence ratio to DMSO, % at 10 µM; 0.19% of 360,000 active; Q9NP58; AID 602162;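 active means fluorescence ratio to DMSO below 75%, the collection mean minus 3 SD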;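 further: signal is porphyrin accumulated inside mitochondria; 100% equals median channel fluorescence of DMSO control wells; lower ratio means ABCB6 inhibition with less porphyrin fluorescence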
Target sequence (Q9NP58 whole entry, looked up): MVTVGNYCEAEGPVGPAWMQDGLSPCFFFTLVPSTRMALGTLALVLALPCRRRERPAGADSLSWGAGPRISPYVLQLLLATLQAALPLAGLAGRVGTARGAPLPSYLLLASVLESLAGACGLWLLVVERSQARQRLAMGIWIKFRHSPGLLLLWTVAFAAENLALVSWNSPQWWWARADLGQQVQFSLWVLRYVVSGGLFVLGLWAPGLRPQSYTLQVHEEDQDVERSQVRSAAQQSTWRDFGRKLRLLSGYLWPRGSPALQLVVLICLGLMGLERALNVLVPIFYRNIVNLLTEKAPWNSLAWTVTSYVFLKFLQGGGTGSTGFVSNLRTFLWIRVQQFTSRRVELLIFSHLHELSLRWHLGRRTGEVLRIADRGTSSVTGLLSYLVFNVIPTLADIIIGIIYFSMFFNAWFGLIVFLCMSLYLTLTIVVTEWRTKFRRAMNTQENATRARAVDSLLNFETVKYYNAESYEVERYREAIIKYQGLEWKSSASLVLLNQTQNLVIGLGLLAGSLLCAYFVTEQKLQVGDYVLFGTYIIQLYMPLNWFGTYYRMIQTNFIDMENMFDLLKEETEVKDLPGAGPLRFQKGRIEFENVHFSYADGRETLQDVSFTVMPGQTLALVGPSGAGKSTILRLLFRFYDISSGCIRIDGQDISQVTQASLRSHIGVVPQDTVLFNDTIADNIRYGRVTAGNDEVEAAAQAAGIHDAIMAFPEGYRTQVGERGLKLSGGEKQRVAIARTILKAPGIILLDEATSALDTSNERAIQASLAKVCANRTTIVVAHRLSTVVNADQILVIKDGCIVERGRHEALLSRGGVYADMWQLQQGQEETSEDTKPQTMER
FAS-TE inh conf: confirmation of human fatty acid synthase thioesterase inhibitors; shares compounds with FAS-TE inh; recombinant FAS-TE, OMFH fluorogenic substrate, fluorescence; inhibition, % at 15 µM; 45% of 2,300 active;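 active means compounds inhibiting the enzyme by at least 50% at 15 µM in any one of the replicates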;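 further: 0% = enzyme with DMSO only and 100% = wells lacking enzyme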
* = called active by the depositor. Sampled rows, rich in hits. Any-hit rate of the full collection: about 1.1%.

Screening Cc1ccc2nc(-c3ccc(N4C(=N)SC5CS(=O)(=O)CC54)cc3)sc2c1 (stereo not drawn) returned iPSC survival up 1, FAS-TE inh -27, SENP1 FRET inh -50 and ABCB6 inh MLPCN 121.
For O=C1CC(c2cccc([N+](=O)[O-])c2)c2cc3c(cc2N1)CCC3 (stereo not drawn) the results were iPSC survival up 0, FAS-TE inh 51*, SENP1 FRET inh 2, ABCB6 inh MLPCN 93 and FAS-TE inh conf 33*.
For C[C@H](CO)N1C[C@H](C)[C@@H](CN(C)C(=O)Nc2ccc(C(F)(F)F)cc2)Oc2c(NC(=O)NC3CCCCC3)cccc2C1=O the results were iPSC survival up -1, FAS-TE inh 47, SENP1 FRET inh 0 and ABCB6 inh MLPCN 95.
For CC(C)(C)c1ccc(NC(=O)COC(=O)CCN2C(=O)c3cccc([N+](=O)[O-])c3C2=O)cc1 the results were iPSC survival up 1, FAS-TE inh 83*, SENP1 FRET inh 1, ABCB6 inh MLPCN 102 and FAS-TE inh conf 36.
CCN(CC)C(=O)C1CCCN(c2ccc([N+](=O)[O-])cc2/C=N/NC(=O)c2cccc(O)c2)C1 (stereo not drawn) was read as iPSC survival up 3, FAS-TE inh 66*, SENP1 FRET inh -6, ABCB6 inh MLPCN 101 and FAS-TE inh conf 68*.
For CC1CC(C)CN(C(=O)COC(=O)c2cccc([N+](=O)[O-])c2)C1 (stereo not drawn) the results were iPSC survival up 0, FAS-TE inh 36, SENP1 FRET inh -1 and ABCB6 inh MLPCN 93.
`OC[C@@H]1CN(Cc2ccc(-c3ccccc3)cc2)C[C@H](n2cnc3c(N4CCOCC4)ncnc32)O1` gave iPSC survival up -2, FAS-TE inh 2, SENP1 FRET inh -4 and ABCB6 inh MLPCN 95.
For CCOC(=O)CC(N)c1cccc([N+](=O)[O-])c1 (stereo not drawn) the results were iPSC survival up -1, FAS-TE inh -8, SENP1 FRET inh 2 and ABCB6 inh MLPCN 97.
Screening Cn1c(=NC(=O)CS(=O)(=O)c2ccccc2)sc2cc([N+](=O)[O-])ccc21 returned iPSC survival up 0, FAS-TE inh 0, SENP1 FRET inh 0 and ABCB6 inh MLPCN 103.
Cc1ccc(Cl)cc1N1CCN(S(=O)(=O)c2c(C)[nH]c(C)c2C(=O)N2CCCCC2)CC1 was read as iPSC survival up 0, FAS-TE inh 13, SENP1 FRET inh 3 and ABCB6 inh MLPCN 101.
`CC(C)(C)NC(=O)NC(=O)COC(=O)C1CCN(S(=O)(=O)c2cccs2)CC1` gave iPSC survival up 2, FAS-TE inh 53*, SENP1 FRET inh 0, ABCB6 inh MLPCN 100 and FAS-TE inh conf 46*.
For CCCC(=O)N1CCC1(C)C(=O)NS(=O)(=O)c1cccs1 (stereo not drawn) the results were iPSC survival up 11, FAS-TE inh -4, SENP1 FRET inh 0 and ABCB6 inh MLPCN 103.
For C[C@H](CO)N1C[C@H](C)[C@@H](CN(C)C(=O)Nc2ccccc2)Oc2c(NC(=O)Nc3ccccc3)cccc2C1=O the results were iPSC survival up -2, FAS-TE inh 42, SENP1 FRET inh 2 and ABCB6 inh MLPCN 84.
Screening CN(C(=O)COC(=O)c1ccccc1SCC(=O)N1CCCC1)C1(C#N)CCCCC1 returned iPSC survival up -1, FAS-TE inh -3, SENP1 FRET inh 0 and ABCB6 inh MLPCN 101.
`N#Cc1ccsc1NC(=O)C1CCCN1S(=O)(=O)c1cccs1` (stereo not drawn) gave iPSC survival up 0, FAS-TE inh 2, SENP1 FRET inh -1 and ABCB6 inh MLPCN 90.
Screening CCc1ccc(OCC(=O)N/N=C/c2cc([N+](=O)[O-])ccc2N2CCOCC2)cc1 returned iPSC survival up -1, FAS-TE inh 73*, SENP1 FRET inh -5, ABCB6 inh MLPCN 97 and FAS-TE inh conf 24.
For Cc1[nH]c(=O)[nH]c(=O)c1NC(=O)c1ccccc1[N+](=O)[O-] the results were iPSC survival up 0, FAS-TE inh -6, SENP1 FRET inh 2 and ABCB6 inh MLPCN 102.
For Cc1ccc(N2C(=O)c3cccc4c(Oc5ccccc5[N+](=O)[O-])ccc(c34)C2=O)c(C)c1 the results were iPSC survival up -1, FAS-TE inh 61*, SENP1 FRET inh -1, ABCB6 inh MLPCN 96 and FAS-TE inh conf 10.
`CC(C)(C)c1ccc(CSc2ccc(S(=O)(=O)N3CCOCC3)cn2)cc1` gave iPSC survival up 0, FAS-TE inh 82*, SENP1 FRET inh 0, ABCB6 inh MLPCN 100 and FAS-TE inh conf 74*.
For O=C(c1nn2c(C(F)(F)F)cc(-c3cccs3)nc2c1Cl)N1CCCc2ccccc21 the results were iPSC survival up -1, FAS-TE inh 68*, SENP1 FRET inh -26, ABCB6 inh MLPCN 475 and FAS-TE inh conf -3.
`NNC(=O)CN1CCN(c2ncc(C(F)(F)F)cc2Cl)CC1` gave iPSC survival up -2, FAS-TE inh -3, SENP1 FRET inh -2 and ABCB6 inh MLPCN 96.
Cn1cnnc1Sc1cc(N2CCN(S(=O)(=O)c3ccc(Cl)c(Cl)c3)CC2)ccc1[N+](=O)[O-] was read as iPSC survival up 2, FAS-TE inh 18, SENP1 FRET inh -4 and ABCB6 inh MLPCN 93.
O=C(CN1C(=O)CSc2cc(S(=O)(=O)N3CCCCCC3)ccc21)NCCc1ccccc1 was read as iPSC survival up 1, FAS-TE inh 50*, SENP1 FRET inh -4, ABCB6 inh MLPCN 98 and FAS-TE inh conf 9.
Screening CC(C)CCSc1nc(N)c(C#N)cc1C#N returned iPSC survival up 5, FAS-TE inh 65*, SENP1 FRET inh -34, ABCB6 inh MLPCN 103 and FAS-TE inh conf 9.
Screening COc1cccc(NC(=O)CN(C)C(=O)C(C)Sc2ccccc2)c1 (stereo not drawn) returned iPSC survival up 0, FAS-TE inh -2, SENP1 FRET inh 3 and ABCB6 inh MLPCN 94.
`CC(C)c1ccc(/C=N/Nc2cc(N3CCOCC3)nc(N3CCOCC3)n2)cc1` gave iPSC survival up 1, FAS-TE inh 89*, SENP1 FRET inh 0, ABCB6 inh MLPCN 96 and FAS-TE inh conf 90*.
Screening Cc1ccc([N+](=O)[O-])cc1NC(=O)c1ccc(C(C)(C)C)cc1 returned iPSC survival up -1, FAS-TE inh 68*, SENP1 FRET inh -2, ABCB6 inh MLPCN 98 and FAS-TE inh conf 72*.
For Cc1cccc(C)c1NC(=O)NC1(C(=O)NCC2CCCO2)CCCCC1 (stereo not drawn) the results were iPSC survival up 0, FAS-TE inh -4, SENP1 FRET inh 1 and ABCB6 inh MLPCN 98.
`O=[N+]([O-])c1cccc(NC(=S)NCCc2ccccc2)c1` gave iPSC survival up 0, FAS-TE inh 65*, SENP1 FRET inh 3, ABCB6 inh MLPCN 98 and FAS-TE inh conf 57*.

Screening results: PubChem, several laboratories
